≈ marks a conversion by molar mass, not a printed value.
Assays:
Type in all cases: functional
[1] = system: Klebsiella pneumoniae; assay: Antibacterial activity against KPC-2 producing Klebsiella pneumoniae isolate 209632 after 18 hrs by CLSI broth microdilution method; conditions: isolate 209632, 18 h
[2] = system: Pseudomonas aeruginosa; assay: Selectivity index, ratio of MIC for against IMP-4 producing Pseudomonas aeruginosa isolate 212886 to MIC for against IMP-4 producing Pseudomonas aeruginosa isolate 212886 in presence of BPL
[3] = system: Escherichia coli; assay: Antibacterial activity against Escherichia coli isolate 210737 after 18 hrs in presence of BPL by CLSI broth microdilution method; conditions: isolate 210737, 18 h
Summary of the method: (§1)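 CLSI broth microdilution against clinical isolates (ESBL E. coli, KPC-2 MDR K. pneumoniae, IMP-4 MDR P. aeruginosa; five per species). Iron limitation: Mueller-Hinton broth supplemented with 16 mg/liter 2,2'-bipyridyl to complex iron and induce iron uptake systems. Read-out: MIC.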

[4] = system: Pseudomonas aeruginosa; assay: Antibacterial activity against IMP-4 producing Pseudomonas aeruginosa isolate 208247 after 18 hrs in presence of BPL by CLSI broth microdilution method; conditions: isolate 208247, 18 h; summary of the method: as §1
[5] = system: Escherichia coli; assay: Antibacterial activity against extended-spectrum beta-lactamase producing Escherichia coli isolate 209285 after 18 hrs in presence of BPL by CLSI broth microdilution method; conditions: isolate 209285, 18 h; summary of the method: as §1
[6] = system: Pseudomonas aeruginosa; assay: Antibacterial activity against IMP-4 producing Pseudomonas aeruginosa isolate 208247 after 18 hrs by CLSI broth microdilution method; conditions: isolate 208247, 18 h
[7] = system: Escherichia coli; assay: Antibacterial activity against extended-spectrum beta-lactamase producing Escherichia coli isolate 208687 after 18 hrs by CLSI broth microdilution method; conditions: isolate 208687, 18 h
[8] = system: Klebsiella pneumoniae; assay: Selectivity index, ratio of MIC for against KPC-2 producing Klebsiella pneumoniae isolate 212229 to MIC for against KPC-2 producing Klebsiella pneumoniae isolate 212229 in presence of BPL
[9] = system: Pseudomonas aeruginosa; assay: Antibacterial activity against IMP-4 producing Pseudomonas aeruginosa isolate 209321 after 18 hrs by CLSI broth microdilution method; conditions: isolate 209321, 18 h
[10] = system: Pseudomonas aeruginosa; assay: Antibacterial activity against IMP-4 producing Pseudomonas aeruginosa isolate 209321 after 18 hrs in presence of BPL by CLSI broth microdilution method; conditions: isolate 209321, 18 h; summary of the method: as §1
[11] = system: Pseudomonas aeruginosa; assay: Antibacterial activity against IMP-4 producing Pseudomonas aeruginosa isolate 212886 after 18 hrs in presence of BPL by CLSI broth microdilution method; conditions: isolate 212886, 18 h; summary of the method: as §1
[12] = system: Pseudomonas aeruginosa; assay: Antibacterial activity against IMP-4 producing Pseudomonas aeruginosa isolate 212886 after 18 hrs by CLSI broth microdilution method; conditions: isolate 212886, 18 h
[13] = system: Klebsiella pneumoniae; assay: Antibacterial activity against KPC-2 producing Klebsiella pneumoniae isolate 209735 after 18 hrs in presence of BPL by CLSI broth microdilution method; conditions: isolate 209735, 18 h; summary of the method: as §1
[14] = system: Escherichia coli; assay: Antibacterial activity against extended-spectrum beta-lactamase producing Escherichia coli isolate 208687 after 18 hrs in presence of BPL by CLSI broth microdilution method; conditions: isolate 208687, 18 h; summary of the method: as §1
[15] = system: Klebsiella pneumoniae; assay: Antibacterial activity against KPC-2 producing Klebsiella pneumoniae isolate 209735 after 18 hrs by CLSI broth microdilution method; conditions: isolate 209735, 18 h
[16] = system: Klebsiella pneumoniae; assay: Antibacterial activity against KPC-2 producing Klebsiella pneumoniae isolate 212423 after 18 hrs in presence of BPL by CLSI broth microdilution method; conditions: isolate 212423, 18 h; summary of the method: as §1
[17] = system: Escherichia coli; assay: Antibacterial activity against extended-spectrum beta-lactamase producing Escherichia coli isolate 209285 after 18 hrs by CLSI broth microdilution method; conditions: isolate 209285, 18 h
[18] = system: Pseudomonas aeruginosa; assay: Antibacterial activity against IMP-4 producing Pseudomonas aeruginosa isolate 209471 after 18 hrs by CLSI broth microdilution method; conditions: isolate 209471, 18 h
[19] = system: Klebsiella pneumoniae; assay: Antibacterial activity against KPC-2 producing Klebsiella pneumoniae isolate 212423 after 18 hrs by CLSI broth microdilution method; conditions: isolate 212423, 18 h
[20] = system: Escherichia coli; assay: Selectivity index, ratio of MIC for against extended-spectrum beta-lactamase producing Escherichia coli isolate 208687 to MIC for extended-spectrum beta-lactamase producing Escherichia coli isolate 208687 in presence of BPL
[21] = system: Pseudomonas aeruginosa; assay: Antibacterial activity against IMP-4 producing Pseudomonas aeruginosa isolate 209471 after 18 hrs in presence of BPL by CLSI broth microdilution method; conditions: isolate 209471, 18 h; summary of the method: as §1
[22] = system: Klebsiella pneumoniae; assay: Antibacterial activity against KPC-2 producing Klebsiella pneumoniae isolate 212232 after 18 hrs in presence of BPL by CLSI broth microdilution method; conditions: isolate 212232, 18 h; summary of the method: as §1
[23] = system: Klebsiella pneumoniae; assay: Selectivity index, ratio of MIC for against KPC-2 producing Klebsiella pneumoniae isolate 209632 to MIC for against KPC-2 producing Klebsiella pneumoniae isolate 209632 in presence of BPL
[24] = system: Escherichia coli; assay: Antibacterial activity against Escherichia coli isolate 210737 after 18 hrs by CLSI broth microdilution method; conditions: isolate 210737, 18 h
[25] = system: Escherichia coli; assay: Antibacterial activity against extended-spectrum beta-lactamase producing Escherichia coli isolate 212648 after 18 hrs by CLSI broth microdilution method; conditions: isolate 212648, 18 h
[26] = system: Pseudomonas aeruginosa; assay: Antibacterial activity against IMP-4 producing Pseudomonas aeruginosa isolate 207272 after 18 hrs in presence of BPL by CLSI broth microdilution method; conditions: isolate 207272, 18 h; summary of the method: as §1
[27] = system: Escherichia coli; assay: Selectivity index, ratio of MIC for against extended-spectrum beta-lactamase producing Escherichia coli isolate 212648 to MIC for extended-spectrum beta-lactamase producing Escherichia coli isolate 212648 in presence of BPL
[28] = system: Klebsiella pneumoniae; assay: Antibacterial activity against KPC-2 producing Klebsiella pneumoniae isolate 209632 after 18 hrs in presence of BPL by CLSI broth microdilution method; conditions: isolate 209632, 18 h; summary of the method: as §1
[29] = system: Pseudomonas aeruginosa; assay: Selectivity index, ratio of MIC for against IMP-4 producing Pseudomonas aeruginosa isolate 209471 to MIC for against IMP-4 producing Pseudomonas aeruginosa isolate 209471 in presence of BPL
[30] = system: Klebsiella pneumoniae; assay: Selectivity index, ratio of MIC for against KPC-2 producing Klebsiella pneumoniae isolate 212423 to MIC for against KPC-2 producing Klebsiella pneumoniae isolate 212423 in presence of BPL
[31] = system: Klebsiella pneumoniae; assay: Antibacterial activity against KPC-2 producing Klebsiella pneumoniae isolate 212232 after 18 hrs by CLSI broth microdilution method; conditions: isolate 212232, 18 h
[32] = system: Pseudomonas aeruginosa; assay: Selectivity index, ratio of MIC for against IMP-4 producing Pseudomonas aeruginosa isolate 208247 to MIC for against IMP-4 producing Pseudomonas aeruginosa isolate 208247 in presence of BPL
[33] = system: Escherichia coli; assay: Antibacterial activity against extended-spectrum beta-lactamase producing Escherichia coli isolate 106342 after 18 hrs by CLSI broth microdilution method; conditions: isolate 106342, 18 h
[34] = system: Klebsiella pneumoniae; assay: Selectivity index, ratio of MIC for against KPC-2 producing Klebsiella pneumoniae isolate 212232 to MIC for against KPC-2 producing Klebsiella pneumoniae isolate 212232 in presence of BPL
[35] = system: Escherichia coli; assay: Selectivity index, ratio of MIC for against extended-spectrum beta-lactamase producing Escherichia coli isolate 209285 to MIC for extended-spectrum beta-lactamase producing Escherichia coli isolate 209285 in presence of BPL
[36] = system: Escherichia coli; assay: Antibacterial activity against extended-spectrum beta-lactamase producing Escherichia coli isolate 212648 after 18 hrs in presence of BPL by CLSI broth microdilution method; conditions: isolate 212648, 18 h; summary of the method: as §1
[37] = system: Escherichia coli; assay: Antibacterial activity against extended-spectrum beta-lactamase producing Escherichia coli isolate 106342 after 18 hrs in presence of BPL by CLSI broth microdilution method; conditions: isolate 106342, 18 h; summary of the method: as §1
[38] = system: Pseudomonas aeruginosa; assay: Antibacterial activity against IMP-4 producing Pseudomonas aeruginosa isolate 207272 after 18 hrs by CLSI broth microdilution method; conditions: isolate 207272, 18 h
[39] = system: Escherichia coli; assay: Selectivity index, ratio of MIC for against extended-spectrum beta-lactamase producing Escherichia coli isolate 106342 to MIC for extended-spectrum beta-lactamase producing Escherichia coli isolate 106342 in presence of BPL
[40] = system: Klebsiella pneumoniae; assay: Antibacterial activity against KPC-2 producing Klebsiella pneumoniae isolate 212229 after 18 hrs in presence of BPL by CLSI broth microdilution method; conditions: isolate 212229, 18 h; summary of the method: as §1
[41] = system: Klebsiella pneumoniae; assay: Selectivity index, ratio of MIC for against KPC-2 producing Klebsiella pneumoniae isolate 209735 to MIC for against KPC-2 producing Klebsiella pneumoniae isolate 209735 in presence of BPL
[42] = system: Klebsiella pneumoniae; assay: Antibacterial activity against KPC-2 producing Klebsiella pneumoniae isolate 212229 after 18 hrs by CLSI broth microdilution method; conditions: isolate 212229, 18 h
[43] = system: Escherichia coli; assay: Selectivity index, ratio of MIC for against Escherichia coli isolate 210737 to MIC for Escherichia coli isolate 210737 in presence of BPL
[44] = system: Pseudomonas aeruginosa; assay: Selectivity index, ratio of MIC for against IMP-4 producing Pseudomonas aeruginosa isolate 207272 to MIC for against IMP-4 producing Pseudomonas aeruginosa isolate 207272 in presence of BPL

MIC [1]: 2 µg/mL (≈ 2.91 µM)
MIC [3]: 1 µg/mL
MIC [4]: 64 µg/mL
MIC [5]: 4 µg/mL
MIC [6]: 64 µg/mL (≈ 93.1 µM)
MIC [7]: 4 µg/mL (≈ 5.82 µM)
MIC [9]: > 64 µg/mL
MIC [10]: > 64 µg/mL
MIC [11]: 32 µg/mL
MIC [12]: > 64 µg/mL
MIC [13]: 2 µg/mL
MIC [14]: 1 µg/mL
MIC [15]: 4 µg/mL (≈ 5.82 µM)
MIC [16]: 2 µg/mL
MIC [17]: 4 µg/mL (≈ 5.82 µM)
MIC [18]: 64 µg/mL (≈ 93.1 µM)
MIC [19]: 4 µg/mL (≈ 5.82 µM)
MIC [21]: 64 µg/mL
MIC [22]: 0.25 µg/mL
MIC [24]: 2 µg/mL (≈ 2.91 µM)
MIC [25]: 4 µg/mL (≈ 5.82 µM)
MIC [26]: 64 µg/mL
MIC [28]: 1 µg/mL
MIC [31]: 2 µg/mL (≈ 2.91 µM)
MIC [33]: 4 µg/mL (≈ 5.82 µM)
MIC [36]: 1 µg/mL
MIC [37]: 2 µg/mL
MIC [38]: 64 µg/mL (≈ 93.1 µM)
MIC [40]: 1 µg/mL
MIC [42]: 4 µg/mL (≈ 5.82 µM)
Structure (SMILES): CC(C)C(O/N=C(\C(=O)N[C@@H]1C(=O)N(S(=O)(=O)O)[C@@H]1CSc1nc(=O)c(O)nn1C)c1csc(N)n1)c1cc(=O)c(O)cn1O (some centres undefined)
Selectivity Index [2]: >2
Selectivity Index [8]: 4
Selectivity Index [20]: 4
Selectivity Index [23]: 2
Selectivity Index [27]: 4
Selectivity Index [29]: 1
Selectivity Index [30]: 2
Selectivity Index [32]: 1
Selectivity Index [34]: 8
Selectivity Index [35]: 1
Selectivity Index [39]: 2
Selectivity Index [41]: 2
Selectivity Index [43]: 2
Selectivity Index [44]: 1

From ChEMBL document CHEMBL4152188, “Design, synthesis and biological evaluation of C(4) substituted monobactams as antibacterial agents against multidrug-resistant Gram-negative bacteria” (Eur J Med Chem, 2018)
